ChEMBL document CHEMBL3244217, “Metabolism of cis-delta4-15(S)-15-methylprostaglandin F1alpha methyl ester in the rat” (J Med Chem, 1978)

Experiments:
Set-up in all cases: dose 0.28 mg/kg, route oral
Rattus norvegicus [1] = assay: Drug level in Sprague-Dawley rat treated with [3H]-cis-delta4-15(S)-15-methylprostaglandin F1alpha methyl ester at 0.28 mg/kg, po assessed compound formation; assay type: ADME, organism-based; conditions: in vivo
Rattus norvegicus [2] = assay: Toxicity in Sprague-Dawley rat assessed as fecal stained abdominal area at 0.28 mg/kg, po up to 1 to 3 days; assay type: organism-based, Abdomen; conditions: in vivo
Method in brief: (§1)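 Fifteen rats were kept in metabolism cages for 17 days. Each morning they received an oral dose of 0.25 mg of tritium-labelled drug (1 × 10^7 dpm). The animals were watched for side effects, including depression, diarrhoea, faecal staining of the abdomen and mortality, over the chronic dosing period.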

Rattus norvegicus [3] = assay: Toxicity in Sprague-Dawley rat assessed as depression at 0.28 mg/kg, po up to 1 to 3 days; assay type: organism-based; conditions: in vivo; method in brief: as §1
Rattus norvegicus [4] = assay: Drug metabolism in Sprague-Dawley rat assessed as metabolite 5 ((4aR,5R,6R,7aS)-6-hydroxy-5-((S)-3-hydroxy-3-methyloct-1-enyl)hexahydrocyclopenta[b]pyran-2(3H)-one) formation at 0.28 mg/kg, po administered as single dose; assay type: ADME, organism-based; conditions: in vivo
Method in brief: (§2)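 Urine was extracted on an Amberlite XAD-2 column and partially purified by silicic acid chromatography. Components were then separated by reversed-phase partition chromatography on Sephadex LH-20 (isooctyl alcohol–chloroform–methanol–water, 15:15:114:86), collecting 9-mL fractions. Identification used GC with radioactivity monitoring (3.8% UCW-98, 200 °C) and GC-MS of methyl ester, O-methoxime and trimethylsilyl derivatives; silylation was at 50 °C for 1 h.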

Rattus norvegicus [5] = assay: Toxicity in Sprague-Dawley rat assessed as depression at 0.28 mg/kg, po after 3 days; assay type: organism-based; conditions: in vivo, 72 h
[6] = Drug excretion in Sprague-Dawley rat feces at 0.28 mg/kg, po administered as single dose within 74 hrs relative to control; assay type: ADME, organism-based; conditions: faeces, read-out: Drug excretion
Method in brief: (§3)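 Four female Sprague-Dawley rats (Upjohn strain), about 200 g, were fasted overnight and each given one 0.28-mg oral dose of tritium-labeled drug (1.24 × 10^7 dpm) in distilled water by gastric tube. They were then kept in metabolism cages with free food and water, and urine and feces were collected at intervals. Radioactivity was read by liquid scintillation with external-standard quench correction. Urine aliquots (0.2 mL) were counted directly; feces were homogenized in water and aliquots dried and combusted before counting.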

Rattus norvegicus [7] = assay: Toxicity in Sprague-Dawley rat assessed as fecal stained abdominal area at 0.28 mg/kg, po after 3 days; assay type: organism-based, Abdomen; conditions: in vivo, 72 h
Rattus norvegicus [8] = assay: Toxicity in Sprague-Dawley rat assessed as mortality at 0.28 mg/kg, po; assay type: organism-based; conditions: in vivo; method in brief: as §1
Rattus norvegicus [9] = assay: Drug metabolism in Sprague-Dawley rat assessed as metabolite 3 (15-methyl-2,3-dinorprostaglandin F1alpha) formation at 0.28 mg/kg, po administered as single dose; assay type: ADME, organism-based; conditions: in vivo; method in brief: as §2
Rattus norvegicus [10] = assay: Drug metabolism in Sprague-Dawley rat assessed as metabolite 4 (15-methyl-2,3,4,5-tetranorprostaglandin F1alpha) formation at 0.28 mg/kg, po administered as single dose; assay type: ADME, organism-based; conditions: in vivo; method in brief: as §2
[11] = Drug excretion in Sprague-Dawley rat urine at 0.28 mg/kg, po administered as single dose within 74 hrs relative to control; assay type: ADME, organism-based; conditions: read-out: Drug excretion; method in brief: as §3
Rattus norvegicus [12] = assay: Toxicity in Sprague-Dawley rat assessed as diarrhea at 0.28 mg/kg, po after 3 days; assay type: organism-based; conditions: in vivo, 72 h
Rattus norvegicus [13] = assay: Drug metabolism in Sprague-Dawley rat assessed as metabolite 2 (cis-delta4-15-methylprostaglandin F1alpha) formation at 0.28 mg/kg, po administered as single dose; assay type: ADME, organism-based; conditions: in vivo; method in brief: as §2
Rattus norvegicus [14] = assay: Toxicity in Sprague-Dawley rat assessed as diarrhea at 0.28 mg/kg, po up to 1 to 3 days; assay type: organism-based; conditions: in vivo; method in brief: as §1

Compound: CCCCC[C@](C)(O)/C=C/[C@@H]1[C@@H](CCC(=O)O)[C@@H](O)C[C@H]1O
- Drug metabolism (Rattus norvegicus [1]): metabolite_detected

Compound: CCCCC[C@](C)(O)/C=C/[C@@H]1[C@H]2CCC(=O)O[C@H]2C[C@H]1O
- Drug metabolism (Rattus norvegicus [1]): metabolite_detected

Compound: [3H]O[C@H]1C[C@@H](O)[C@H](/C=C/[C@@](C)(O)CCCCC)[C@H]1CC/C=C\CCC(=O)OC
- Activity (Rattus norvegicus [2]): Toxic
- Activity (Rattus norvegicus [3]): Toxic
- Drug metabolism (Rattus norvegicus [4]): metabolite_detected
- Activity (Rattus norvegicus [5]): Non-toxic
- dose excreted at 74 h [6]: 38%
- Activity (Rattus norvegicus [7]): Non-toxic
- Activity (Rattus norvegicus [8]): Non-toxic
- Drug metabolism (Rattus norvegicus [9]): metabolite_detected
- Drug metabolism (Rattus norvegicus [10]): metabolite_detected
- dose excreted at 74 h [11]: 30%
- Activity (Rattus norvegicus [12]): Non-toxic
- Drug metabolism (Rattus norvegicus [13]): metabolite_detected
- Activity (Rattus norvegicus [14]): Toxic

Compound: CCCCC[C@](C)(O)/C=C/[C@@H]1[C@@H](CC/C=C\CCC(=O)O)[C@@H](O)C[C@H]1O
- Drug metabolism (Rattus norvegicus [1]): metabolite_detected

Compound: CCCCC[C@](C)(O)/C=C/[C@@H]1[C@@H](CCCCC(=O)O)[C@@H](O)C[C@H]1O
- Drug metabolism (Rattus norvegicus [1]): metabolite_detected
